Hck-Nef inh: inhibitors of human Hck kinase activated by Nef; P08631; Recombinant Hck-YEEI plus Nef, Z-Lyte FRET kinase assay; inhibition, % at 20 µM; hit rate 0.68% among 220,000;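 active means Hck-Nef kinase inhibition above about 50%, limit read from the data; inactive means inhibition below that limit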;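 further: 0% = DMSO with Hck plus Nef and 100% = Hck alone without Nef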
TNF death inh: blocks TNF-alpha induced death of Jurkat FADD-/- cells | hit rate 0.068% among 220,000 | activation (protection from cell death), % at 10 µM | AID 463075 | Jurkat FADD-/- TNF necroptosis rescue, ATP luminescence, 24 h; 0 = TNF only, 100 = no-TNF cells;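 active means activation, meaning protection from cell death, of at least 50% relative to plate controls; inactive means activation below 50%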;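 further: necroptosis triggered by 40 ng/mL TNF-alpha added together with compound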
Mdm2 ligase inh: inhibitors of human Mdm2 E3 ubiquitin ligase. Q00987. cell-based MDM2 ubiquitination luciferase reporter, 2 h; 0 = plate control, 100 = twice control, blank-subtracted. signal enhancement, % at 5 µM. hit rate 0.11% among 210,000;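 active means signal enhancement of 30% or more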;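 further: luminescence tracks abundance of the self-degrading MDM2-luciferase fusion protein; higher signal means inhibition of MDM2 E3 ligase activity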
Target sequence (Q00987 whole entry, looked up, the tested form may be a part): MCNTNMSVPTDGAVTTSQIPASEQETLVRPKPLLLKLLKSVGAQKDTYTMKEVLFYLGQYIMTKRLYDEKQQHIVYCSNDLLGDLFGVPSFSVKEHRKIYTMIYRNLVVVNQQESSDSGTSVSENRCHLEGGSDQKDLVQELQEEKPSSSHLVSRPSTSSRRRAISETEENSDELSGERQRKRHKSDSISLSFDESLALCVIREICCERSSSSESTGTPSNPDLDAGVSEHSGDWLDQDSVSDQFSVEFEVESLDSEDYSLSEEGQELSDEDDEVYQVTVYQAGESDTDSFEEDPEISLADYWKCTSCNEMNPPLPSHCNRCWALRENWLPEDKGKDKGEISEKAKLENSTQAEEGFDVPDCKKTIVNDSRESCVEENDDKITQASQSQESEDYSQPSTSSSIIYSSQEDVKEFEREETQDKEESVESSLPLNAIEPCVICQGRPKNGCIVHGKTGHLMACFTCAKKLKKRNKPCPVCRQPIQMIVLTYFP
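Buffer or medium: Cells held in DMEM | Assay system: Stable mammalian line carrying autodegrading MDM2–luciferase fusion reporter | Quantity: 2000 cells/well | Times: 4 h settle plus 2 h compound, 37 °C | Doses: One concentration, 5 µM, with 0.2% DMSO | Technique: Luminescence with SteadyLite reagent, 15 min at room temperature | Benchmarks: Plate controls and plate blanks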
L929 necroptosis: L929 zVAD cell death inhibition; L929 zVAD necroptosis rescue, ATP luminescence, 24 h; with zVAD 60 µM; viability rescue, % at 10 µM; hit rate 0.38% among 220,000;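 active means activation, scaled between plate controls, above about 75%, limit read from the data; inactive means activation under that limit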;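 further: 0% = zVAD with DMSO and 100% = DMSO alone without zVAD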
Dynein cargo inh: dynein cargo transport inhibition; 3617.4 mouse cells, GR-EGFP nuclear translocation imaging; test concentration mostly 20 µM; stimulated with dexamethasone, 1 µM; hits give low values; z-score, hits read low; hit rate 0.47% among 220,000; AID 1381;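 active means plate z-score of nuclear minus cytoplasmic receptor signal below a set negative limit, without overly bright fluorescence or cell loss, cut at about -3.5 in these data, passing the limit was not always enough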;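 further: z-score of nuclear minus cytoplasmic ring GR-EGFP intensity difference per well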
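Medium: Induction medium lacking tetracycline, stripped serum | Probe or stimulus: 1.0 µM final dexamethasone stimulus | Schedule: 48 h induction, then 1 h compound, then 30 min agonist, 37 °C | Signal: Automated 10x imaging of fixed Hoechst-stained cells | Evaluation: Per-cell GR-EGFP intensity, nucleus versus surrounding cytoplasmic ring, well-averaged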
Autophagy HCS: modulators of autophagy. MEF GFP-LC3 puncta imaging; test concentration mostly 10 µM. calls only at 10 µM (by protocol). hit rate 0.98% among 190,000. AID 463193;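 active means percentage of spot-positive cells more than 3 SD above its plate mean, without a fluorescence outlier flag or 80% toxicity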;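 further: spot-positive cell cutoff set from DMSO-treated cells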
Hck Nef conf: Hck-Nef kinase inhibition, confirmation | calls only at 10 µM | Recombinant Hck-YEEI:Nef, Z-Lyte FRET kinase assay | hit rate 28% among 1,300 | shares compounds with Hck-Nef inh;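 active means average inhibition of at least 50%, with Z-scores no higher than 3 in both the phospho-tyrosine peptide and fluorescence counterscreens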
* marks the source's active call; other numbers are inactive results; i = inactive; . = no result shown; + = active, no number. This is a sample that favours compounds with a hit; in the whole collection about 2.4% have one here.

SMILES	Hck-Nef inh	TNF death inh	Mdm2 ligase inh	L929 necroptosis	Dynein cargo inh	Autophagy HCS	Hck Nef conf
CC(=O)n1cc([C@H]2C=C(C(=O)NCc3ccccc3)O[C@@H](OCc3ccc(CO)cc3)C2)c2ccccc21	53*	-1	.	68	2.4	i	+
CCOc1ccc2nc(C)cc(Nc3cccc([N+](=O)[O-])c3)c2c1	5	2	-16	0	-0.81	+	.
COc1ccc(C(=O)NC(=S)SCC(=O)O)cc1	25	6	-1	0	0.4	.	.
COc1ccc(OC)c(/C=N/NC(=O)CC(=O)NCc2ccccc2)c1	56*	0	-6	2	1.1	i	i
CCC(=O)Oc1ccc2c(C)cc(=O)oc2c1C	54*	-3	-4	-3	0.39	i	i
CC(=O)c1ccc(N2CCN(C(=O)c3cccc(Oc4ccccc4)c3)CC2)cc1	24	-1	3	0	0.0025	+	.
COc1cc2nc(SCC(=O)NCc3ccco3)n(Cc3ccc(Cl)cc3)c(=O)c2cc1OC	100*	2	-6	0	-1.2	i	+
Cc1cccc(N2CCN(Cc3nc(-c4cccc(Oc5ccccc5)c4)oc3C)CC2)n1	21	2	-8	1	-0.023	+	.
COc1ccc(-c2nnc(NC(=O)C3=COCCO3)o2)cc1	-2	0	1	0	0.72	i	.
COC(=O)C1=CN(CC2CCCO2)C=C(C(=O)OC)C1c1ccsc1 (configuration not stated)	49	1	-5	0	-0.66	i	.
Cc1ccsc1C1Nc2ccc3ncccc3c2C2=C1C(=O)CCC2 (configuration not stated)	17	-2	34*	0	0.00023	i	.
COC(=O)c1c(NC(=O)COC(=O)c2ccc(O)cc2)sc2c1CCCCC2	7	5	-15	35	-0.18	i	.
Cn1cccc1CC(=O)N/N=C/c1ccc([N+](=O)[O-])cc1	14	-2	-18	1	0.17	.	.
COc1ccc(/C=N/Nc2nc(-c3ccc(C)cc3)c(NC(C)=O)s2)cc1OC	99*	3	-7	3	-0.33	.	+
COC(=O)Nc1nc2ccc(-c3n[nH]c(=O)c4ccccc34)cc2[nH]1	-13	-5	3	.	1.4	i	.
Cc1c2c(n3c(nc4ccccc43)c1C#N)N(CCN(C)C)CC2	55*	0	-1	26	0.19	i	i
OC(COc1ccc(C2C=CCC2)cc1)CN1CCCCC1 (configuration not stated)	3	-1	-12	5	-0.4	i	.
COC(=O)c1ccccc1NC(=O)c1cc(-c2cccs2)on1	-1	1	-12	1	-1.1	+	.
Cc1ccnc(NC(=O)C2COc3ccccc3O2)c1 (configuration not stated)	-1	16	-8	1	-0.2	i	.
C=CCN1C(=O)/C(=C\C=C2\N(C)c3ccccc3C2(C)C)SC1=S	4	-5	1	.	-0.24	+	.
CC(C)(C)c1cc(=O)n2[nH]c(N)nc2n1	18	0	-4	1	-1.1	i	.
CCc1ccc(NC(=O)CS(=O)CC(=O)NC(C)CCc2ccco2)cc1 (configuration not stated)	-4	0	8	-2	0.78	+	.
COCCn1c(=N)c(C(=O)NCCc2ccccc2)cc2c(=O)n3cccc(C)c3nc21	104*	1	.	-1	-0.21	i	.
CCOC(=O)CSC(=S)NC(=O)c1ccc(OC)cc1	57*	-1	-1	0	-0.83	i	i
N#C/C(C(N)=O)=C1/SC=C(c2ccccc2)N1c1ccccc1	9	2	2	2	-0.91	.	.
SMILES	Hck-Nef inh	TNF death inh	Mdm2 ligase inh	L929 necroptosis	Dynein cargo inh	Autophagy HCS	Hck Nef conf
Cc1nc2cc(N3CCCCC3)c(NC(=O)c3ccncc3)cc2c(=O)n1Cc1ccc(Cl)cc1	67*	-8	-26	0	-0.37	+	i
COc1cc(C2Nc3ccc4ncccc4c3C3=C2C(=O)CCC3)cc(OC)c1OC (configuration not stated)	35	-2	5	-1	1.1	i	.
CCC(Sc1nc2cc3c(cc2c(=O)n1Cc1ccco1)OCO3)C(=O)NCCOC (configuration not stated)	2	0	-17	0	0.56	i	.
COc1ccccc1S(=O)(=O)Cc1ccc(C(=O)N2CCCC2)o1	-1	0	-2	0	-0.29	i	.
O=C1N=C(N2CCOCC2)S/C1=C/c1ccc(-c2ccc(F)cc2)o1	18	1	-10	7	-0.48	i	.
CCN(CC)c1cccc(OCC(=O)N(C)CCC#N)c1	3	0	-14	0	-0.69	+	.
CCS(=O)(=O)N1CCCC(C(=O)NC2CCC(C)CC2)C1 (configuration not stated)	0	0	-9	3	-0.67	i	.
COc1ccccc1-c1ccc(=O)n(CC(=O)NC2CCc3ccccc32)n1 (configuration not stated)	24	3	2	3	-0.46	i	.
COc1cc2cccc(OC)c(=O)c2c(OC)c1OC	19	0	-1	2	0.067	i	.
CCc1ccc(/C=N/n2c(C)cc(C)c(C#N)c2=O)cc1	4	1	0	1	0.37	i	.
Nc1c(C(=O)N/N=C/c2ccccc2)cnn1-c1ccccc1	68*	1	-13	4	-1.5	.	i
CCCCCn1c(=O)c(-c2nc3ccccc3[nH]2)c(O)c2ccccc21	23	-1	2	26	0.047	i	.
COc1ccccc1OCCOc1ccc(/C=C2/C(=N)N3OC(C)=CC3=NC2=O)cc1OC	89*	-3	-11	0	-0.78	i	+
CCc1ccc(C2=NN(c3ccc(S(N)(=O)=O)cc3)C(c3ccc(F)cc3)C2)cc1 (configuration not stated)	74*	-2	-64	0	-1	i	.
CCCCCCN1CC(O)=C(c2nc3ccccc3[nH]2)C1=N	0	3	4	4	-0.11	i	.
Cc1ccc(NC(=O)CN(C)Cc2nc3c(Br)cc(Br)cc3c(=O)[nH]2)cc1	74*	1	-15	2	-0.51	i	+
CC(NC(=O)c1cc(-c2ccc(Br)cc2)on1)c1ccccc1 (configuration not stated)	0	0	3	0	1.7	i	.
CCOc1ccc(Cc2n[nH]c(=S)n2Cc2ccccc2)cc1	32	0	4	0	0.33	i	.
C(=C\c1ccco1)/c1ccc2ccccc2n1	54*	-11	-19	1	-0.98	.	i
S=c1[nH]nc(-c2cccc(Cl)c2)n1/N=C/c1ccc(-c2ccccc2Br)o1	58*	-3	0	1	-1	.	i

Compound activity (PubChem BioAssay)
